Screens as filed in PubChem BioAssay.
The list is not random: actives were taken first. Their share in the collection is about 3.8%.
KCNQ1 act: human KCNQ1 channel potentiation or activation; P51787; CHO-K1 KCNQ1, thallium flux FluxOR fluorescence; stronger effect = higher value; B-score at 10 µM; hit rate 0.35% among 310,000;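 active means fluorescence ratio B-score, a plate-corrected score, at least three library SD, with initial intensity B-score within 5 SD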
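Assay system: CHO-K1 cells stably expressing KCNQ1; Medium: assay buffer with matched DMSO; Also added: K+/Tl+ depolarizing stimulus; Dosing: single dose; Timing: dye 90 min, compound 20 min, room temperature; Measured by: kinetic FluxOR thallium fluorescence, 10-s 1-Hz baseline, 110-s post-stimulus read; Read-out: peak-minus-minimum fluorescence over initial fluorescence, negative-control normalized, B-scored.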
hERG protect: shields human hERG channel from block by proarrhythmic agents; CHO-hERG, FluxOR thallium flux, dofetilide IC70 present; activation (rescue from dofetilide block), less the hit threshold, % at 10 µM; hit rate 0.51% among 310,000; AID 1511;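 active means activation above the mean of controls blocked by dofetilide plus 5 SD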;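 further: thallium influx through hERG after potassium depolarization seen as dye fluorescence rise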
KCNK9 block: human KCNK9 channel inhibition; HEK293 KCNK9, FluxOR thallium flux fluorescence; stronger effect = lower value; B-score at 10 µM; hit rate 1.2% among 310,000; AID 488922;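 active means ratio B-score over 3 SD below the library mean, with starting fluorescence within 5 SD of its mean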;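 further: negative B-score means less thallium flux so channel inhibition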
KCNQ1 inh: blocks the human KCNQ1 potassium channel | B-score at 10 µM | P51787 | CHO-K1 KCNQ1, FluxOR thallium flux fluorescence; stronger effect = higher value | hit rate 1.3% among 310,000;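 active means compounds whose thallium flux B-score, printed positive for inhibition, exceeds three library SD while starting fluorescence stays within three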;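 further: channel opened by potassium depolarization with thallium stimulus after 20 min compound exposure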
Kir21 inh: inhibitors of mouse Kir2.1 inward-rectifier potassium channel; P35561; HEK293-Kir2.1, FluxOR thallium flux fluorescence; stronger effect = lower value; B-score at 10 µM; hit rate 0.85% among 310,000;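 active means fluorescence ratio B-score at or below minus 3 SD of library scores, with starting-brightness B-score within 2 SD, cut at about -4.2 in these data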;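 further: channel flux triggered by added potassium and thallium sulfate stimulus; B-score of peak minus minimum fluorescence over baseline after thallium stimulus; more negative B-score means stronger Kir2.1 block with less thallium influx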
Target sequence (P35561 whole entry, looked up): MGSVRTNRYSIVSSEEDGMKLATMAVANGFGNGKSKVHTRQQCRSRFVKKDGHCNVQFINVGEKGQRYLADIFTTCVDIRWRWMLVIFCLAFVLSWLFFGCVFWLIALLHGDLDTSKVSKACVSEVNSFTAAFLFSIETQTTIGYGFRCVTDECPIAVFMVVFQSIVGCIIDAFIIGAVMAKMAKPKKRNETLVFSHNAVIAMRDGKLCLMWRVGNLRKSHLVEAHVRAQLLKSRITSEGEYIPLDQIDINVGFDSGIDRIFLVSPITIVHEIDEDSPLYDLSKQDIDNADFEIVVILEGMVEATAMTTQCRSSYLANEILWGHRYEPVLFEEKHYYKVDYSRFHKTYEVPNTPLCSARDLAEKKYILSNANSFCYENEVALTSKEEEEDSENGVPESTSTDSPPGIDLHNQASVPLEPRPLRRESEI
KCNK3 inh: human KCNK3 channel inhibition, primary screen | O14649 | CHO-KCNK3 thallium flux, FluxOR fluorescence; stronger effect = lower value | B-score at 10 µM | hit rate 0.84% among 340,000 | AID 602410;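 active means B-score under library mean minus 4 SD, starting fluorescence ratio at most library mean plus 5 SD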;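 further: more negative B-score means stronger inhibition of thallium flux through KCNK3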
KCNK3 inh conf: confirmation of human KCNK3 two-pore domain potassium channel inhibitors; CHO-KCNK3 thallium flux, FluxOR fluorescence; 0% buffer, 100% carvedilol maximal block; hit rate 99% among 2,400; shares compounds with KCNK3 inh; ratio percent of control, % at 10 µM; AID 651638;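 active means ratio percent of control, averaged over triplicates, above buffer control mean plus 5 SD, cut at about 64% in these data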;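 further: ratio is the fluorescence rise from min to max over baseline after thallium stimulus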
KCNK3 uninduced: KCNK3 inhibitor counter-screen hit in non-induced cells. shares compounds with KCNK3 inh. hit rate 40% among 2,400. AID 651747. thallium flux ratio (lower = more inhibition) at 10 µM. non-induced KCNK3 parental cells, FluxOR thallium flux; stronger effect = lower value;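 active means thallium flux ratio, averaged over three wells, more than 5 SD below the buffer control mean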;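 further: host cells are CHO cells without KCNK3 induction; ratio is peak minus trough fluorescence over baseline then normalized to buffer controls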
An asterisk follows results filed as active.

How did O=C(CCCOc1ccc(Cl)cc1Cl)N/N=C\C1CCCCC1 do in these assays?
KCNQ1 act: inactive; hERG protect: 0; KCNK9 block: inactive; KCNQ1 inh: inactive; Kir21 inh: -1.5; KCNK3 inh: inactive

How did CN(C)CCCNC(=O)c1cc(C(=O)c2c(Cl)cccc2Cl)c[nH]1 do in these assays?
KCNQ1 act: inactive; hERG protect: -4; KCNK9 block: inactive; KCNQ1 inh: inactive; Kir21 inh: -0.25; KCNK3 inh: inactive

What do the screens show for `N=c1n(Cc2ccc(Cl)cc2)c2ccccc2n1CC(O)COc1ccccc1` (stereo not given)?
KCNQ1 act: inactive; hERG protect: -24; KCNK9 block: inactive; KCNQ1 inh: inactive; Kir21 inh: -9.6*; KCNK3 inh: -12*; KCNK3 inh conf: 123*; KCNK3 uninduced: inactive

What do the screens show for `CCc1nnc(NC(=O)c2cc(S(=O)(=O)N3CCN(c4ccccc4)CC3)ccc2Cl)s1`?
KCNQ1 act: inactive; hERG protect: -1; KCNK9 block: inactive; KCNQ1 inh: inactive; Kir21 inh: -0.36; KCNK3 inh: inactive

Results for c1ccc(CN(Cc2ccco2)C(c2ccncc2)c2nnnn2C2CCCC2)cc1 (stereo not given) ?
KCNQ1 act: inactive; hERG protect: -4; KCNK9 block: inactive; KCNQ1 inh: inactive; Kir21 inh: 0.55; KCNK3 inh: inactive

Results for CC1CN(S(=O)(=O)c2ccc(C(=O)Nc3nnc(-c4ccccn4)o3)cc2)CC(C)O1 (stereo not given) ?
KCNQ1 act: inactive; hERG protect: -8; KCNK9 block: inactive; KCNQ1 inh: inactive; Kir21 inh: -0.18; KCNK3 inh: inactive

Results for CCC(C)(C)n1nnnc1C(c1ccccc1)N1CCc2ccccc2C1 (stereo not given) ?
KCNQ1 act: inactive; hERG protect: -13; KCNK9 block: inactive; KCNQ1 inh: inactive; Kir21 inh: 0.99; KCNK3 inh: -9.4*; KCNK3 inh conf: 110*; KCNK3 uninduced: inactive

Results for CCSc1nc2ccccc2n1Cc1cccc([N+](=O)[O-])c1 ?
KCNQ1 act: inactive; hERG protect: -4; KCNK9 block: inactive; KCNQ1 inh: inactive; Kir21 inh: 0.09; KCNK3 inh: -8.8*; KCNK3 inh conf: 95*; KCNK3 uninduced: inactive

Results for COc1cccc(NC(=O)CN(C)C(=O)c2cc(-c3cccc(Br)c3)nc3ccccc23)c1 ?
KCNQ1 act: inactive; hERG protect: -17; KCNK9 block: inactive; KCNQ1 inh: inactive; Kir21 inh: -1.8; KCNK3 inh: -14*; KCNK3 inh conf: 128*; KCNK3 uninduced: inactive

What do the screens show for `O=C(c1cnc2c(c1)COc1ccc(Cl)cc1-2)c1ccccc1O`?
KCNQ1 act: inactive; hERG protect: -3; KCNK9 block: inactive; KCNQ1 inh: inactive; Kir21 inh: -1.6; KCNK3 inh: inactive

What do the screens show for `CCC(=Cc1ccccc1OC)c1ccncc1`?
KCNK3 inh: inactive

Results for O=C(Nc1cccc(S(=O)(=O)c2cccc(NC(=O)c3ccco3)c2)c1)c1ccco1 ?
KCNQ1 act: inactive; hERG protect: -14; KCNK9 block: inactive; KCNQ1 inh: inactive; Kir21 inh: -1.8; KCNK3 inh: -9.4*; KCNK3 inh conf: 136*; KCNK3 uninduced: 0.14*

Results for CCN(CC)CCOC(=O)/C=C/c1ccccc1OC ?
KCNQ1 act: inactive; hERG protect: -10; KCNK9 block: inactive; KCNQ1 inh: inactive; Kir21 inh: -0.9; KCNK3 inh: inactive

What do the screens show for `CC(OC(=O)/C=C/c1ccc2ccccc2n1)C(=O)N(C)c1ccccc1` (stereo not given)?
KCNK3 inh: inactive

What do the screens show for `Cc1c(C(=O)Nc2ccc(Cl)cc2)c2ccccn2c1CCc1ccncc1`?
KCNQ1 act: inactive; hERG protect: -7; KCNK9 block: inactive; KCNQ1 inh: inactive; Kir21 inh: -0.35; KCNK3 inh: -9.7*; KCNK3 inh conf: 109*; KCNK3 uninduced: 0.14*

How did Cc1ccc(C(=O)CSc2cc(C)nc(SCC(=O)c3ccccc3)n2)cc1 do in these assays?
KCNQ1 act: inactive; hERG protect: -8; KCNK9 block: inactive; KCNQ1 inh: inactive; Kir21 inh: -0.44; KCNK3 inh: -9*; KCNK3 inh conf: 112*; KCNK3 uninduced: inactive

Results for S=C(NCCc1ccccc1)Nc1ccc(Nc2ccccc2)cc1 ?
KCNQ1 act: inactive; hERG protect: -7; KCNK9 block: inactive; KCNQ1 inh: inactive; Kir21 inh: -0.03; KCNK3 inh: -9.3*; KCNK3 inh conf: 126*; KCNK3 uninduced: 0.13*

What do the screens show for `CC(Cc1cccs1)NC(=O)Nc1ccccc1` (stereo not given)?
KCNQ1 act: inactive; hERG protect: -6; KCNK9 block: inactive; KCNQ1 inh: inactive; Kir21 inh: -0.02; KCNK3 inh: -9*; KCNK3 inh conf: 90*; KCNK3 uninduced: inactive

Results for Cc1noc(C)c1NC(=O)N(C)C[C@@H]1Oc2ccc(NC(=O)C3CCCCC3)cc2C(=O)N([C@@H](C)CO)C[C@H]1C ?
KCNK3 inh: inactive

Results for O=C(/C=C/c1ccccc1Cl)c1cccnc1 ?
KCNQ1 act: inactive; hERG protect: -17; KCNK9 block: inactive; KCNQ1 inh: inactive; Kir21 inh: -4.2; KCNK3 inh: -9.7*; KCNK3 inh conf: 86*; KCNK3 uninduced: inactive

What do the screens show for `CN(C)CCNC(=O)c1csc(Nc2cccc3ccccc23)n1`?
KCNQ1 act: inactive; hERG protect: -4; KCNK9 block: inactive; KCNQ1 inh: inactive; Kir21 inh: 0.29; KCNK3 inh: inactive

How did COc1ccc(CCN2CC(C(=O)NCc3cccc4[nH]ccc34)CCC2=O)cc1 (stereo not given) do in these assays?
KCNQ1 act: inactive; hERG protect: -7; KCNK9 block: inactive; KCNQ1 inh: inactive; Kir21 inh: 0.77; KCNK3 inh: inactive

How did COc1ccc(/C(C)=N/NC(=O)CNC(=O)c2cccnc2)cc1OC do in these assays?
KCNQ1 act: inactive; hERG protect: -3; KCNK9 block: inactive; KCNQ1 inh: inactive; Kir21 inh: 0.26; KCNK3 inh: inactive

Results for N#CCC(=O)N/N=C/c1c(-c2ccccc2)n(-c2ccccc2)c2ccccc12 ?
KCNQ1 act: inactive; hERG protect: -7; KCNK9 block: inactive; KCNQ1 inh: inactive; Kir21 inh: -0.12; KCNK3 inh: -9.6*; KCNK3 inh conf: 97*; KCNK3 uninduced: inactive

How did CC(=O)c1cc(-c2ccccc2)n(CC(=O)Nc2ccc(C)c(C)c2)c1C do in these assays?
KCNQ1 act: inactive; hERG protect: -2; KCNK9 block: inactive; KCNQ1 inh: inactive; Kir21 inh: -0.43; KCNK3 inh: inactive
